Measurements published in ChEMBL document CHEMBL3085653, “Synthesis and evaluation of hexahydropyrimidines and diamines as novel hepatitis C virus inhibitors” (Eur J Med Chem, 2013).
Counter-ions that a name gives are not always drawn. Calls of active or inactive are those of the source. The rule behind the calls is not given here.

Tests used:
[1] = Cytotoxicity against human HuH7 cells; type: cell-based, Huh-7
Hepatitis C virus [2] = experiment: Antiviral activity against cell culture derived HCV expressing NS5A-GFP fusion protein infected in human HuH7 cells assessed as inhibition of viral life cycle after 72 hrs by Hoechst-33342 staining-based confocal microscopy; type: functional, organism-based, Hepacivirus hominis; settings: Huh-7, 72 h
[3] = Selectivity index, ratio of CC50 for human HuH7 cells to EC50 for cell culture derived HCV expressing NS5A-GFP fusion protein; design: species or system Huh-7
Summary of the method: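 Index is CC50 divided by EC50. Both values come from the same 10-point dose response in naïve Huh-7 cells infected with NS5A-GFP HCVcc (MOI 1), read at 72 h post-infection. EC50 taken from GFP-positive infection and CC50 from Hoechst nuclei counts, by confocal imaging. Duplicates with quadruplicate measurements.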

Hepatitis C virus [4] = experiment: Antiviral activity against HCV assessed as prevention of infectious virions release into cell culture supernatant by viral supernatant transfer assay; type: functional, organism-based; settings: Hepacivirus hominis
Hepatitis C virus [5] = experiment: Antiviral activity against HCV expressing GFP infected in human HuH7 cells assessed as inhibition of viral RNA replication after 72 hrs by Hoechst-33342 staining-based confocal microscopy; type: functional, organism-based, Hepacivirus hominis; settings: Huh-7, 72 h
Summary of the method: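 Huh-7 replicon cells expressing GFP seeded at 2000 cells/well and incubated overnight, then given serially diluted compounds for 72 h. Cells fixed in 2% PFA and nuclei stained with Hoechst 33342 (10 μg/mL). Automated confocal imaging used: RNA replication read as GFP expression, cytotoxicity as nucleus counts. EC50 calculated by non-linear regression.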

[6] = Metabolic stability in liver microsomes (unknown origin) assessed as formation of N1,N3-dibenzylpropane-1,3-diamine by mass spectrum analysis; type: ADME, Microsome
Hepatitis C virus [7] = experiment: Antiviral activity against HCV pseudoparticle expressing envelope protein E1 and E2 assessed as inhibition of E1/E2-mediated viral entry into human Huh7 cells treated for 1 hr prior to viral inoculation followed by compound washout 12 hrs post viral inoculation measured after 72 hrs by GFP reporter gene-based confocal microscopic analysis; type: functional, organism-based, Hepacivirus hominis; settings: Huh-7
[8] = Chemical stability in cell culture medium assessed as formation of N1,N3-dibenzylpropane-1,3-diamine at 37 degC after 2 days by LC/MS analysis; type: physicochemical; settings: 48 h
Summary of the method: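 Compound incubated with cells in culture medium at 37 °C for two days. Supernatant then analysed by LC/MS for the parent compound and the ring-opened diamine.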

Row | SMILES | EC50 (Hepatitis C virus [2]) [µM] | EC50 (Hepatitis C virus [5]) [µM] | Stability [6] | EC50 (Hepatitis C virus [7]) [µM] | Stability [8] | CC50 [1] [µM] | Ratio CC50/EC50 [3] | Activity (Hepatitis C virus [4])
1 | O=C1N(Cc2ccccc2)CCCN1Cc1ccccc1 | > 50 | – | – | – | – | > 50 | – | Active
2 | NCCCNCCCCNCCCN [SPERMINE] | > 50 | – | – | – | – | > 50 | – | –
3 | O=C(NCCCNC(=O)c1ccccc1)c1ccccc1 | > 50 | – | – | – | – | > 50 | – | –
4 | c1ccc(CN2CCCN(Cc3ccccc3)C2c2ccncc2)cc1 | 4.3 | > 50 | Unstable | 4 | Unstable | > 50 | >12 | Active
5 | c1ccc(CNCCCNCc2ccccc2)cc1 | 4.6 | – | – | – | – | 27 | 5.9 | –
6 | FC(F)(F)c1cccc(C2N(Cc3ccccc3)CCCN2Cc2ccccc2)c1 | 6.5 | – | – | – | – | > 50 | >7.7 | Active
7 | c1ccc(CN2CCCN(Cc3ccccc3)C2)cc1 | > 50 | – | – | – | – | > 50 | – | Active
8 | c1ccc(CNCCNCc2ccccc2)cc1 | > 50 | – | – | – | – | > 50 | – | –
9 | Fc1ccccc1CN1CCCN(Cc2ccccc2Cl)C1c1cccc(C(F)(F)F)c1 (stereo unspecified) | 11 | – | – | – | – | > 50 | >4.5 | Active
10 | c1ccc(CN2CCN(Cc3ccccc3)C2c2ccncc2)cc1 | > 50 | – | – | – | – | > 50 | – | –
11 | NCCCCN [PUTRESCINE DIHYDROCHLORIDE] | > 50 | – | – | – | – | > 50 | – | –
12 | CC1N(Cc2ccccc2)CCN1Cc1ccccc1 | > 50 | – | – | – | – | > 50 | – | –
13 | COc1ccc(CN2CCCC(CNc3ccc(OC)cc3)C2)cc1 (stereo unspecified) | 11 | – | – | – | – | > 50 | >4.7 | –
14 | CC(=O)N(CCCCN(Cc1ccccc1)C(C)=O)Cc1ccccc1 | > 50 | – | – | – | – | > 50 | – | –
15 | c1ccc(NCCCCNc2ccccc2)cc1 | > 50 | – | – | – | – | > 50 | – | –
16 | CC(C(=O)NCCCNC(=O)C(C)c1ccccc1)c1ccccc1 (stereo unspecified) | > 50 | – | – | – | – | > 50 | – | –
17 | COc1ccc(CN2CCCN(Cc3ccc(OC)cc3)C2c2cccc(C(F)(F)F)c2)cc1 | 3.2 | – | – | – | – | 43 | 13 | Active
18 | CN(C)c1ccc(C2N(Cc3ccccc3)CCN2Cc2ccccc2)cc1 | > 50 | – | – | – | – | > 50 | – | –
19 | CC1N(Cc2ccccc2)CCCN1Cc1ccccc1 | 3.7 | – | – | – | – | > 50 | >14 | Active
20 | COc1cccc(CN2CCCN(Cc3ccccc3F)C2c2ccncc2)c1 (stereo unspecified) | 4.7 | – | – | – | – | > 50 | >11 | Active
21 | CN(C)c1ccc(C2N(Cc3ccccc3)CCCN2Cc2ccccc2)cc1 | 25 | – | – | – | – | > 50 | >2 | Active
22 | Cc1ccc(C2N(Cc3ccccc3)CCCN2Cc2ccccc2)o1 | > 50 | – | – | – | – | > 50 | – | Active
23 | NCCCCNCCCN [SPERMIDINE TRIHYDROCHLORIDE] | > 50 | – | – | – | – | > 50 | – | –

Stronger by EC50 (Hepatitis C virus [2]), values ahead:

Row | EC50 (Hepatitis C virus [2]) [µM] | EC50 (Hepatitis C virus [5]) [µM] | Stability [6] | EC50 (Hepatitis C virus [7]) [µM] | Stability [8] | SMILES | CC50 [1] [µM] | Ratio CC50/EC50 [3] | Activity (Hepatitis C virus [4])
24 | 1.1 | – | – | – | – | COc1ccc(CNCC2CCCN(Cc3ccc(OC)cc3)C2)cc1 (stereo unspecified) | 34.5 | 31 | –
25 | 1.7 | – | – | – | – | c1ccc(CNCCOCCNCc2ccccc2)cc1 | 28 | 16 | –
26 | 1.3 | – | – | – | – | CN(C)c1ccc(CN2CCCN(Cc3ccc(N(C)C)cc3)C2c2ccc(F)cc2)cc1 | 15 | 12 | Active
27 | 1.1 | – | – | – | – | c1ccc(CCNCCCNCCc2ccccc2)cc1 | 12 | 11 | –
28 | 1.5 | – | – | – | – | COc1ccc(CN2CCCN(Cc3ccc(OC)cc3)C2c2ccncc2)cc1 | 23 | 15 | Active
29 | 1.6 | – | – | – | – | COc1ccc(CN2CCCN(Cc3ccc(OC)cc3)C2c2ccc(C(F)(F)F)cc2)cc1 | 34 | 21 | Active
30 | 2.7 | – | – | – | – | COc1cccc(CN2CCCN(Cc3ccccc3F)C2c2ccc(C(F)(F)F)cc2)c1 (stereo unspecified) | 23 | 8.5 | Active
31 | 1.3 | – | – | – | – | COc1ccc(CN2CCCN(Cc3ccc(OC)cc3)C2c2ccc(N(C)C)cc2)cc1 | 28 | 22 | Active
32 | 1.5 | – | – | – | – | COc1ccc(CNCCCNCc2ccc(OC)cc2)cc1 | 33 | 22 | –
33 | 1.9 | – | – | – | – | COc1ccc(CN2CCCN(Cc3ccc(OC)cc3)C2c2ccc(F)cc2)cc1 | 38 | 20 | Active
34 | 0.32 | – | – | – | – | CN(C)c1ccc(CNCCCCNCc2ccc(N(C)C)cc2)cc1 | 11 | 34 | –
35 | 0.38 | – | – | – | – | COc1ccc(CNCCCCNCc2ccc(OC)cc2)cc1 | 32 | 84 | –
36 | 1.9 | – | – | – | – | COc1ccc(CN2CCCN(Cc3ccc(OC)cc3)C2c2ccc(C#N)c(F)c2)cc1 | 29 | 15 | Active
37 | 0.88 | – | – | – | – | CN(C)c1ccc(CNCCCNCc2ccc(N(C)C)cc2)cc1 | 17 | 19 | –
38 | 1.5 | – | – | – | – | CN(C)c1ccc(CN2CCCN(Cc3ccc(N(C)C)cc3)C2c2ccc(C(F)(F)F)cc2)cc1 | 23 | 15 | Active
39 | 0.83 | – | – | – | – | CN(C)c1ccc(CN2CCCN(Cc3ccc(N(C)C)cc3)C2c2ccncc2)cc1 | 14 | 17 | Active
40 | 1.2 | – | – | – | – | CC(CNCCCNCC(C)c1ccccc1)c1ccccc1 (stereo unspecified) | 18 | 15 | –
41 | 1.5 | – | – | – | – | COc1ccc(CN2CCCN(Cc3ccc(OC)cc3)C2c2ccc(C#N)cc2)cc1 | 20 | 13 | Active
42 | 0.61 | – | – | – | – | c1ccc(CNCCCCCNCc2ccccc2)cc1 | 29 | 48 | –
